Experimental findings from ChEMBL document CHEMBL2203013, “Strategy for Imidazotetrazine Prodrugs with Anticancer Activity Independent of MGMT and MMR” (ACS Med Chem Lett, 2012) are described below.

For data set [1], the system named is A2780. Briefly: Ratio of IC50 for human A2780 cells to IC50 for MMR-deficient human A2780/CP70 cells in presence of 10 uM MGMT inactivator Patrin2. The data set is classed as functional.
A short description of data set [2]: Prodrug conversion in citrate-phosphate buffer at pH 8 assessed as pseudo-first-order rate constant. Format: physicochemical. In outline:
(§1)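 Hydrolysis in citrate-phosphate buffers at 37 °C, followed by UV absorbance at 330 nm (loss of imidazotetrazine). k′ is a pseudo-first-order rate constant (×10–5 s–1), mean ± SD of three independent determinations; t1/2 given in hours.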

A short description of data set [3]: Prodrug conversion in citrate-phosphate buffer at pH 7.4 assessed as pseudo-first-order rate constant. Format: physicochemical. In outline:
as §1

The nature of data set [4]: Prodrug conversion in citrate-phosphate buffer at pH 4 assessed as pseudo-first-order rate constant. Format: physicochemical. A digest of the protocol: as §1
The test system of data set [5] is U-251. Briefly: Cytotoxicity against human U251 cells after 5 days by MTT assay. Format: functional, cell-based. Particulars: for pIC50: U-251, 120 h. Background: Tetrazolium dyes change colour on reduction, which living cells bring about.
Data set [6] can be described thus: Prodrug conversion in citrate-phosphate buffer at pH 8 assessed as half life of compound. The data set is classed as physicochemical. In outline:
as §1

The nature of data set [7]: Prodrug conversion in citrate-phosphate buffer at pH 7.4 assessed as half life of compound. The data set is classed as physicochemical. A digest of the protocol:
as §1

Data set [8] deals with A549. Description: Cytotoxicity against human A549 cells after 5 days by MTT assay. The data set is classed as functional, cell-based. Particulars: for pIC50: A549, 120 h.
Data set [9] in a line: Prodrug conversion in citrate-phosphate buffer at pH 4 assessed as half life of compound. The data set is classed as physicochemical. In outline:
as §1

Data set [10] relates to HCT-116. Description: Cytotoxicity against human HCT116 cells after 5 days by MTT assay. The data set is classed as functional, cell-based. Particulars: for pIC50: HCT-116, 120 h.
Data set [11] relates to PANC-1. Briefly: Cytotoxicity against human PANC1 cells after 5 days by MTT assay. The data set is classed as functional, cell-based. Particulars: for pIC50: PANC-1, 120 h.
Data set [12] has as its system HT-29. Description: Cytotoxicity against human HT-29 cells after 5 days by MTT assay. The data set is classed as functional, cell-based. The conditions noted are these: for pIC50: HT-29, 120 h.
Data set [13] has as its system DLD-1. Description: Cytotoxicity against human DLD1 cells after 5 days by MTT assay. Particulars: for pIC50: DLD-1, 120 h. The data set is classed as functional, cell-based.
Data set [14] deals with A2780/CP70. Description: Cytotoxicity against MMR-deficient human A2780/CP70 cells after 5 days by MTT assay. Format: functional, cell-based.
Data set [15] has as its system A2780/CP70. Briefly: (§2) Cytotoxicity against MMR-deficient human A2780/CP70 cells after 5 days by MTT assay in presence of 10 uM MGMT inactivator Patrin2. The data set is classed as functional, cell-based.
The subject of data set [16] is A2780. Description: Cytotoxicity against human A2780 cells after 5 days by MTT assay in presence of 10 uM MGMT inactivator Patrin2. The data set is classed as functional, cell-based.
For data set [17], the system named is A2780. Briefly: Cytotoxicity against human A2780 cells after 5 days by MTT assay. Format: functional, cell-based.
The subject of data set [18] is Nucleic Acid. Briefly: Binding affinity to Escherichia coli pBR322 DNA assessed as guanine-N7 alkylation on GC-rich region after 2 hrs by piperidine cleavage assay. Format: nucleic-acid assay.
Data set [19] deals with Nucleic Acid. Briefly: Induction of Escherichia coli pBR322 DNA alkylation assessed as formation of covalent DNA adducts after 2 hrs by Taq polymerase DNA stop assay. The data set is classed as nucleic-acid assay.
The nature of data set [20]: as §2. Format: functional, cell-based. Particulars: A2780/CP70, 120 h.

pIC50: −log10 of the molar value. Activity calls are given as the source filed them. The calls are words filed in the database; no cut-off is given here.

`Cc1ccc(N(C)CCn2nnc3c(C(N)=O)ncn3c2=O)cc1`: the “Ratio IC50” value in data set [1] came to 2.8. The Drug metabolism in data set [2] came out at 49.5 ×10⁻⁵ /s; in data set [3], 15.2 ×10⁻⁵ /s; in data set [4], 0.5 ×10⁻⁵ /s. The outcome in data set [5], in data set [8], in data set [10], in data set [11], in data set [12] and in [13] was Active. For the same molecule, the outcome in data set [14], in [15], in data set [16], in data set [17], in data set [18] and in data set [19] was Active. The t1/2 turned out to be 0.39 h in data set [6], 1.27 h in data set [7] and 41.5 h in data set [9].
On to `Cc1ccc(N(CCn2nnc3c(C(N)=O)ncn3c2=O)CCn2nnc3c(C(N)=O)ncn3c2=O)cc1`, for which the “Ratio IC50” value in data set [1] is 5.8. The figures for the Drug metabolism in [2], in data set [3] and in data set [4] were 45.1 ×10⁻⁵ /s, 14.4 ×10⁻⁵ /s and 0.4 ×10⁻⁵ /s, respectively. In addition, the result in data set [5], in data set [8], in [10], in [11], in data set [12] and in data set [13] was Active. The result in data set [14], in data set [15], in data set [16], in data set [17], in [18] and in [19] was Active. Besides, the t1/2 is 0.43 h in [6], 1.33 h in data set [7] and 48.5 h in data set [9].
Regarding `NC(=O)c1ncn2c(=O)n(CCCl)nnc12`, the result in data set [14], in data set [15], in data set [16] and in data set [17] was Active.
One may read the pIC50 as the IC50 on a negative log10 scale, so that one unit is a factor of ten. For the molecule `Cn1nnc2c(C(N)=O)ncn2c1=O` [TEMOZOLOMIDE], the “Ratio IC50” value in data set [1] is on record as over 27. The Drug metabolism in [2] was determined as 46.2 ×10⁻⁵ /s; in data set [3], 14 ×10⁻⁵ /s; in data set [4], 0.1 ×10⁻⁵ /s. The pIC50 in data set [5], in data set [8], in [10], in data set [11], in data set [12] and in data set [13] was under 3.60 in each case. The pIC50 in data set [20] was under 3.60; in [16] (A2780, 120 h), under 3.60. In addition, the values for the t1/2 in data set [6], in [7] and in data set [9] were 0.42 h, 1.38 h and 253 h, respectively. In addition, the outcome in data set [14] and in data set [17] was Active.
On to `N[C@@H](Cc1ccc(N(CCCl)CCCl)cc1)C(=O)O` [MELPHALAN], for which the pIC50 in data set [5], in data set [8], in data set [10], in data set [11], in data set [12] and in [13] was 5.52 each time. Further, the outcome in data set [14], in [15], in [16], in data set [17], in data set [18] and in [19] was Active.
